# From PubChem BioAssay
# STAT1 act: increases IFN-gamma driven STAT1 reporter signal. NIH 3T3 STAT1-luciferase reporter, luminescence; 100% = IFN-gamma alone, no compound. activation (% of control), % at 5.5 µM. 2.6% of 200,000 active. AID 932;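 active = activation above the screen-wide mean activation plus 3 SD, cut at about 130% in these data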
# NF-kB expr up: compounds increasing NF-kB expression in human neuronal cells; fold change at 12.5 µM; NF-kB reporter expression; hits give high values; 1.6% of 190,000 active; in the data active = fold change above about 3.3
# APP 5'UTR act: activates APP 5'UTR luciferase reporter | 1% of 190,000 active | activation, % at 2 µM | SH-SY5Y APP 5'UTR luciferase reporter, luminescence; zero percent = DMSO vehicle wells | AID 1276;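 active = activation above a set limit, based on mean plus 3 SD of controls, cut at about 140% in these data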
# FLuc act counter: affects firefly luciferase, flagging false hits in luciferase stimulation screens; 200,000 tested, under 10 active; ATPlite luciferase biochemical, luminescence, 10 min; 0 = ATP-free wells, 1 = DMSO control; activation factor at 10 µM; P08659;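 active = luciferase activation factor, scaled between plate controls, of at least 2 with compound at 10 µM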
# Target sequence (P08659 whole entry, looked up): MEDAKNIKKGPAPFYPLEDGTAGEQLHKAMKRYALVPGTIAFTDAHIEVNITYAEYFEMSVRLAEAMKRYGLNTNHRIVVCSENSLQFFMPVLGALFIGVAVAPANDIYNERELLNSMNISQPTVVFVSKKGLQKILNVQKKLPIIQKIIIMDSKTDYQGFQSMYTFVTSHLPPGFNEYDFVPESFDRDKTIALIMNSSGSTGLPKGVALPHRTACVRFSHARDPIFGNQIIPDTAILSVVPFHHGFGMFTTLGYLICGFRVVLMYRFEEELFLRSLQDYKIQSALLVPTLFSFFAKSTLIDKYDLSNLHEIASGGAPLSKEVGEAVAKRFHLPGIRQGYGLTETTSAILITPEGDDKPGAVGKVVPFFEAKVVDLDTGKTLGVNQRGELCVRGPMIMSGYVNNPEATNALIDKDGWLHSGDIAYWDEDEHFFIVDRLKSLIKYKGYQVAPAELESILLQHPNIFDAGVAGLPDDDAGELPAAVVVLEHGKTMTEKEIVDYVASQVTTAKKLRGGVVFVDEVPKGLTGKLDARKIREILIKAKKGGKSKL
#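 Material: Luciferase/luciferin reagent mix; Doses: test compounds dosed from 2 mM stocks in 100% DMSO; Schedule: 10 min incubation after luciferase reagent addition, room temperature; Measured by: luminescence from luciferase reaction; Read-out: luminescence gain marking luciferase activators.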
# FLuc inh counter: inhibits firefly luciferase, flagging false hits in luciferase inhibition screens; AID 1006; 1.5% of 200,000 active; ATPLite firefly luciferase biochemical luminescence, 10 min; P08659; inhibition, % at 10 µM;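 active = inhibition above about 50% when tested at 10 µM, limit read from the data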
# Numbers stand for hits; i = inactive; nt = not tested or not shown. Most compounds without a hit are left out; they make up all but 4.1% or so of the library.
SMILES,STAT1 act,NF-kB expr up,APP 5'UTR act,FLuc act counter,FLuc inh counter
COc1ccc2c(c1OC)C(=O)N(c1cccc(C)c1)C2=O,136,i,i,i,i
CCc1cccc(N(C(=O)c2csnn2)C(C(=O)NC(C)(C)C)c2ccccn2)c1 (stereo not drawn),i,i,i,i,i
Cc1ccc(C(=O)Cn2cnc3ccccc3c2=O)cc1C,137.7,3.33,i,i,i
CSc1ccc(/C=N/Nc2cccc(C(=O)O)c2)cc1,i,18,i,i,57
CC1CC1C(=O)OCc1cc(=O)n2cc(Br)ccc2n1 (stereo not drawn),136,i,i,i,i
CCN1C(=O)c2ccc(C(=O)Nc3ncc(C)s3)cc2C1=O,i,i,i,i,86
Nc1[nH]nc2ncc3cc4ccccc4nc3c12,138.8,i,i,i,i
CCc1nnc(NC(=O)CSc2ccc(-c3ccc(C)cc3)nn2)s1,i,i,i,i,55
COc1cc([C@@H]2c3cc4c(cc3[C@H](O)[C@H]3COC(=O)[C@H]23)OCO4)cc(OC)c1OC,i,3.9,i,i,i
CC(C)c1ccc(NC(=O)C(=O)C2C(=O)Nc3ccccc32)cc1 (stereo not drawn),i,i,i,i,52.5
Cc1cc(C)c[n+](-c2[nH]c(=O)sc2/C=N/NC([S-])=Nc2ccccc2)c1,i,i,i,i,i
c1ccc(-c2nnc(NC3=NCCC3)o2)cc1,i,i,i,i,66.1
CCn1ncc(/C=N\NC(=O)COc2ccccc2)c1C,i,i,i,i,i
O=C(NNC1=NS(=O)(=O)c2ccccc21)c1ccc(Cl)cc1,i,i,i,i,84
CCOC(=O)c1ccc[n+](CC(=O)Nc2cc(C(F)(F)F)ccc2Cl)c1,i,i,i,i,i
COc1ccc(/C=C/C(=O)c2ccoc2)cc1,i,i,i,i,i
NC(=O)c1c(NC(=O)c2ccncc2)sc2c1CCCC2,i,i,i,i,i
Cc1nn(C)cc1/C=C/C(=O)c1cccs1,i,6.32,i,i,62.7
O=C(Nc1nc(-c2ccccc2)cs1)C1COc2ccccc2O1 (stereo not drawn),i,i,i,i,i
O=C(Nc1cccc([N+](=O)[O-])c1)C(=O)N1CCCCC1,132,i,i,i,i
CCOC(=O)c1c(C)[nH]c(C=Nc2ccccc2)c1O,i,i,i,i,i
Nc1n[nH]c(-c2ccc(F)cc2)n1,i,i,i,i,i
Cn1c(=O)c(/C=C/c2ccc(F)cc2)nc2ccccc21,i,i,i,i,i
C/C(=N/NC(=O)c1ccc(C)nc1)c1ccc2c(c1)CCCC2,i,i,i,i,i
c1ccc(-c2noc(CN3CCN(c4ccccc4)CC3)n2)cc1,i,i,nt,i,i
SMILES,STAT1 act,NF-kB expr up,APP 5'UTR act,FLuc act counter,FLuc inh counter
CN(C)C(=S)c1ccc(N(C)C)cc1,i,i,i,i,i
Clc1ccc(/C=N/Nc2nnc(-c3ncc[nH]3)c3ccccc23)cc1,i,i,i,i,75
CN1C(=O)/C(=C2\SC(N)=NC2=O)c2ccccc21,i,i,i,i,i
CCc1nnc2c3cnn(-c4ccccc4)c3ncn12,133,i,i,i,i
CCOC(=O)c1ccccc1N/C=C/C(=O)c1cccs1,i,i,i,i,i
COc1cc([N+](=O)[O-])ccc1NC(=O)CN1CCN(C(=O)c2ccco2)CC1,i,i,i,i,i
O=C(CCC(=O)OCC(F)(F)C(F)F)Nc1ccccc1F,i,i,i,i,i
CCOC(=O)c1c(NC(=O)c2ccco2)sc2c1CCCCC2,i,i,i,i,i
O=C(CCOc1ccccc1F)N1CCN(c2ccccc2O)CC1,i,i,i,i,i
Cc1ccc(NC(=O)/C(C#N)=C(\N)C(Cl)(Cl)Cl)nc1,i,6.4,i,i,83
C/C(=N\OC(=O)c1ccc(F)cc1)c1sc(-c2ccccc2)nc1C,i,i,i,i,i
O=C(CSc1ccc(-c2nc3ccccc3[nH]2)cn1)Nc1ccc(S(=O)(=O)N2CCCC2)cc1,i,i,i,i,i
N/C(=N\OC(=O)CC1CCCCC1)c1ccccn1,i,4.8,i,i,81
COc1ccc2nc(NC(C)=O)sc2c1,139,i,i,i,i
O=C(Nc1nc(-c2ccccc2)cs1)c1cccnc1,i,i,i,i,i
O=C(CSc1ncnc2c1oc1ccccc12)Nc1ccccc1C(F)(F)F,i,i,i,i,i
CCOC(=O)c1sc(/N=C/c2c(O)ccc3ccccc23)cc1C,i,i,i,i,i
Cc1c(C(=O)Nc2ccc(S(=O)(=O)NCC3CCCO3)cc2)cccc1[N+](=O)[O-] (stereo not drawn),i,nt,i,i,i
Cc1cc(O)cc2c(=O)c3ccccc3sc12,i,i,i,i,i
COC(=O)C(=Cc1ccc(OCc2ccc([N+](=O)[O-])cc2)c(OC)c1)C(=O)OC,i,4.4,i,i,i
CC(=O)c1cnn(-c2ccccc2)c1C,i,i,i,i,i
Cc1ccc(/C=N/N2CCN(c3ccccn3)CC2)cc1,142,i,i,i,i
O=C(O)c1cccc(NC(=O)c2ccc3c(c2)C(=O)N(CC2CCCO2)C3=O)c1 (stereo not drawn),i,i,i,i,51
O=C(Cc1cn2ccsc2n1)NCc1ccccc1,i,i,i,i,i
CC(C)CC(=O)Nc1ccc(-c2cn3ccsc3n2)cc1,i,6.7,169,i,92
SMILES,STAT1 act,NF-kB expr up,APP 5'UTR act,FLuc act counter,FLuc inh counter
CN(CC(=O)N1CCc2ccccc21)S(=O)(=O)c1ccc(Br)s1,i,i,i,i,i
O=C(Cc1cn2ccsc2n1)OCc1nc2ccccc2s1,i,i,i,i,i
CC(C)C(=O)N1CCN(c2ccc(NC(=O)c3ccc([N+](=O)[O-])o3)cc2)CC1,141,i,i,i,i
Cc1ccc(-c2cnc3c(Cl)c(C)nn3c2)cc1,i,6.49,243.5,i,58.1
CCOC(=O)c1cccc(NC(=O)c2ccc(N(C)C)cc2)c1,i,i,i,i,60
CCCc1cc(C(=O)Nc2nccs2)cs1,129.5,6.71,152.0,i,61.0
O=C(c1ccc(Br)cc1)c1cc([N+](=O)[O-])ccc1N1CCCCC1,i,5,i,i,i
CC1CCCCN1C(=O)c1cc(-c2ccc(Cl)c(Cl)c2)on1 (stereo not drawn),133,i,i,i,i
Nc1ccc2c(c1)Cc1cc([N+](=O)[O-])ccc1-2,134,i,i,i,i
CCCC(=O)Nc1ccc(NC(=O)c2ccccc2OC)cn1,i,i,i,i,i
Cc1nc(SCC(=O)Nc2cccnc2Cl)nc(C)c1C,i,i,i,i,i
COc1ccc2nc3sc(C(=O)N4CCN(C)CC4)cc3cc2c1,i,i,i,i,i
CCc1ccc(OCC(=O)Nc2ccc(-c3nc4ccccc4o3)c(O)c2)cc1,i,i,i,i,i
CCC(C)(C)NC(=O)C(c1cccnc1)N(C(=O)c1csnn1)c1ccccc1 (stereo not drawn),i,i,i,i,i
O=C(O)COc1ccc(/C=C/c2ccc3cccc([N+](=O)[O-])c3n2)cc1,i,i,i,i,i
O=C1SC(SC(=Nc2ccccc2)Nc2ccccc2)C(=O)N1c1ccccc1 (stereo not drawn),138,i,i,i,i
Cc1ccc(C2(C(F)(F)F)NC(=O)N3N=C4CCCCCN4C3=C2C#N)cc1 (stereo not drawn),i,i,i,i,i
COc1ccccc1CNc1ccc(CNc2ncn[nH]2)cc1,i,5.3,i,i,i
Cc1ccc(CCNC(=O)c2nnn(-c3cc(C)cc(C)c3)c2N)cc1,i,i,i,i,i
COc1ccc(N(C)C(=O)Nc2ccc3nsnc3c2)cc1,i,i,i,i,i
O=C(Cc1cn2ccsc2n1)OCc1ccccc1,i,5.31,i,i,i
